Results on 39 compounds are retold here after ChEMBL document CHEMBL1122116, “Antiparasitic agents. 5. Synthesis and anthelmintic activities of novel 2-heteroaromatic-substituted isothiocyanatobenzoxazoles and benzothiazoles” (J Med Chem, 1982).

Data set [1] deals with Heligmosomoides polygyrus. Briefly: Mouse oral clearance was measured against Nematospiroides dubius. The class given is functional. Set-up: concentration or dose not given beside the values. Summed up:
(§1)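 Mice experimentally infected with N. dubius (nematode) or H. nana (tapeworm) received the compound in the diet at 0.2%. Read-out is percent clearance of worms after oral dosing.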

In data set [2] the test system is Ovis aries. Briefly: Percent reduction in nematode fecal egg count was measured in sheep following 50 mg/kg p.o. The class given is functional. The following applies: route oral.
A further data set has as its system Rodentolepis nana. Briefly: Mouse oral clearance was measured against Hymenolepiasis nana. The class given is functional. Also on record: concentration or dose not given beside the values. The method, boiled down: as §1
The subject of data set [3] is Ovis aries. The data set can be described thus: Percent reduction in fecal egg count was measured in sheep dosed at 25 mg/kg. The class given is functional.
Data set [4] concerns Heligmosomoides polygyrus. Briefly: Titration of anthelmintic activity against Nematospiroides dubius in mice at 0.05 concentration of diet. The following applies: in vivo, po. The class given is ADME, organism-based. The method, boiled down: (§2)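 Titration in mice experimentally infected with N. dubius, with the compound mixed into the diet at a series of levels. Read-out is nematode clearance.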

For data set [5], the system named is Heligmosomoides polygyrus. Briefly: Titration of anthelmintic activity against Nematospiroides dubius in mice at 0.0125 concentration of diet. The class given is ADME, organism-based. The following applies: in vivo, po. The method, boiled down: as §2
Data set [6] deals with Heligmosomoides polygyrus. Briefly: Titration of anthelmintic activity against Nematospiroides dubius in mice at 0.025 concentration of diet. The class given is ADME, organism-based. The conditions noted are these: in vivo, po. Summed up: as §2
Data set [7] concerns Heligmosomoides polygyrus. Briefly: Titration of anthelmintic activity against Nematospiroides dubius in mice at 0.2 concentration of diet. The following applies: in vivo, po. The class given is ADME, organism-based. The method, boiled down: as §2
Data set [8] relates to Heligmosomoides polygyrus. Briefly: Titration of anthelmintic activity against Nematospiroides dubius in mice at 0.1 concentration of diet. The class given is ADME, organism-based. The following applies: in vivo, po. The method, boiled down:
as §2

For data set [9], the system named is Ovis aries. Briefly: Percent reduction in fecal egg count was measured in sheep dosed at 100 mg/kg. The class given is functional.
Data set [10] relates to Ovis aries. The data set can be described thus: Percent reduction in fecal egg count was measured in sheep dosed at 44 mg/kg. The class given is functional.
The test system of data set [11] is Ovis aries. Briefly: Percent reduction in fecal egg count was measured in sheep dosed at 58 mg/kg. The class given is functional.
In data set [12] the test system is Ovis aries. Briefly: Percent reduction in fecal egg count was measured in sheep dosed at 50 mg/kg. The class given is ADME, organism-based. Set-up: dose 50 mg/kg. The conditions noted are these: in vivo.

Turning to `S=C=Nc1cc(Cl)c2oc(-c3cccnc3)nc2c1`, the Activity (in [1]; in the data set on Rodentolepis nana) was 0% in each case. Further, the Reduction in the data set on Ovis aries [2] turned out to be 0%.

For the compound `Cc1ccsc1-c1nc2cc(N=C=S)ccc2o1`, the values for the Activity (in data set [1]; in the data set on Rodentolepis nana) were 78% and 0%, respectively.

With `Cc1cc2oc(-c3cccnc3)nc2cc1N=C=S`, the Activity is 99% in data set [1] and 0% in the data set with Rodentolepis nana. In the data set with Ovis aries [3], this compound registered a Reduction of 0%.

Regarding `S=C=Nc1cc(Cl)c2oc(-c3cccs3)nc2c1`, the Activity (in [1]; in the data set on Rodentolepis nana) was 0% throughout.

`Cc1ccc(-c2nc3cc(N=C=S)ccc3o2)s1`: the results for the Activity (in [1]; in the data set with Rodentolepis nana) were 0% and 33%, respectively.

Turning to `S=C=Nc1ccc2nc(-c3cccnc3)sc2c1.S=C=Nc1ccc2sc(-c3cccnc3)nc2c1`, the values for the Activity (in data set [1]; with Rodentolepis nana) were 99% and 100%, respectively. Further, the Reduction in the data set on Ovis aries [2] stood at 99%.

As to `S=C=Nc1ccc2oc(-c3ccccc3)nc2c1`, the Activity in data set [1] was found to be 60%; in the data set with Rodentolepis nana, 0%. This compound also came in with a Reduction in the data set with Ovis aries [2] of 57%.

Take `Cn1cccc1-c1nc2cc(N=C=S)ccc2o1`: the Activity in [4] amounted to 45%; in data set [5] it was 0%; in data set [6] it was 25%; in [1], 100%; in data set [7], 100%; in [8], 81%. In the data set on Rodentolepis nana, the Activity is listed as 25%. This compound gave a Reduction with Ovis aries [2] of 34%.

With `CCN(CC)Cc1ccc(-c2nc3cc(N=C=S)ccc3o2)s1.Cl`, the Activity (in [1]; in the data set with Rodentolepis nana) was 0% throughout.

In the case of `CN1CCN(Cc2ccc(-c3nc4cc(N=C=S)ccc4o3)s2)CC1`, the Activity (in data set [1]; in the data set with Rodentolepis nana) was 0% throughout.

`S=C=Nc1ccc2oc(-c3cccs3)nc2c1`: the values for the Activity (in data set [1]; with Rodentolepis nana) were 98% and 0%, respectively.

With `S=C=Nc1ccc2nc(-c3cnccn3)oc2c1.S=C=Nc1ccc2oc(-c3cnccn3)nc2c1`, the Activity in [1] came out at 0%. The compound also yielded a Reduction in the data set on Ovis aries [2] of 93%.

Turning to `Cc1cc2oc(-c3ccccn3)nc2cc1N=C=S`, the Activity (in data set [1]; in the data set on Rodentolepis nana) was 0% throughout. The Reduction with Ovis aries [2] is given as 90%.

`S=C=Nc1ccc2oc(-c3ccco3)nc2c1`: the Reduction in the data set with Ovis aries [9] is reported as 97%. Besides, the Activity in [4] amounted to 39%; in data set [5], 0%; in data set [6], 0%; in [1], 100%; in [7] it was 100%; in [8], 88%. In addition, in the data set on Rodentolepis nana, the Activity was determined as 0%.

With `CN1CCN(c2ccc(-c3nc4cc(N=C=S)ccc4o3)cn2)CC1`, the Activity (in data set [1]; with Rodentolepis nana) was 0% throughout. Besides, the Reduction in the data set with Ovis aries [2] is 0%.

In turn, `S=C=Nc1ccc2nc(-c3cccnc3)oc2c1.S=C=Nc1ccc2oc(-c3cccnc3)nc2c1` came in with a Reduction in the data set on Ovis aries [3] of 94%.

Consider `S=C=Nc1ccc2oc(-c3sccc3CN3CCOCC3)nc2c1`, for which the Activity (in data set [1]; with Rodentolepis nana) was 0% in each case.

Regarding `S=C=Nc1ccc2[nH]c(-c3ccccn3)nc2c1`, the Activity worked out at 0% in [1] and 100% with Rodentolepis nana. This compound also showed a Reduction in the data set on Ovis aries [2] of 100%.

In the case of `S=C=Nc1ccc2nc(-c3ccccn3)sc2c1`, the Activity is reported as 0% in [1] and 75% in the data set on Rodentolepis nana. In the data set with Ovis aries [2], this compound returned a Reduction of 65%.

With `S=C=Nc1ccc2sc(-c3cccnc3)nc2c1`, the figures for the Activity (in data set [1]; in the data set with Rodentolepis nana) were 58% and 0%, respectively.

Take `COc1cc2sc(-c3cccnc3)nc2cc1N=C=S`: the Activity in data set [1] was 5%; in the data set with Rodentolepis nana, 0%. Also, in the data set on Ovis aries [2], the Reduction came to 40%.

Take `Cn1cccc1-c1nc2cc(N=C=S)cc(Cl)c2o1`: the Activity (in data set [1]; with Rodentolepis nana) was 0% each time.

For the compound `S=C=Nc1ccc2nc(-c3cccnc3)oc2c1`, the Activity is recorded as 46% in [1] and 0% in the data set on Rodentolepis nana. In the data set with Ovis aries [2], this compound gave a Reduction of 78%.

Turning to `Cc1cc2nc(-c3cccnc3)oc2cc1N=C=S`, the Activity (in data set [1]; in the data set on Rodentolepis nana) was 0% each time. The compound further yielded a Reduction in the data set on Ovis aries [10] of 99%.

With `c1ccc2[nH]c(-c3cscn3)nc2c1` [THIABENDAZOLE], the Activity in data set [5] is on record as 40%; in data set [6], 47%; in data set [7], 96%; in data set [8], 89%.

On to `S=C=Nc1ccc2oc(-c3ccc(CN4CCOCC4)s3)nc2c1`, for which the values for the Activity (in data set [1]; in the data set on Rodentolepis nana) were 0% and 66%, respectively.

Turning to `S=C=Nc1ccc2nc(-c3cccs3)oc2c1`, the Activity (in [1]; in the data set on Rodentolepis nana) was 0% each time.

Turning to `S=C=Nc1ccc2oc(-c3ccc(CN4CCOCC4)o3)nc2c1`, the Activity (in data set [1]; in the data set with Rodentolepis nana) was 0% in each case.

With `S=C=Nc1ccc2oc(-c3ccc(Cl)nc3)nc2c1`, the Activity (in data set [1]; in the data set with Rodentolepis nana) was 0% each time. Moreover, the Reduction in the data set on Ovis aries [2] worked out at 97%.

In the case of `Cc1ccc(-c2nc3cc(N=C=S)ccc3o2)o1`, in the data set on Ovis aries [9], the Reduction came out at 97%. Also, the Activity stood at 100% in data set [1] and 66% with Rodentolepis nana.

With `S=C=Nc1ccnc(-c2nc3ccccc3o2)c1`, the Activity (in [1]; with Rodentolepis nana) was 0% throughout. Also, in the data set with Ovis aries [2], the Reduction came to 10%.

For the compound `S=C=Nc1ccc2nc(-c3ccccn3)oc2c1.S=C=Nc1ccc2oc(-c3ccccn3)nc2c1`, the Activity in data set [1] is 0%; in the data set with Rodentolepis nana, 50%. The same compound gave a Reduction with Ovis aries [2] of 35%.

Turning to `S=C=Nc1ccc2sc(-c3ccccn3)nc2c1`, in the data set on Ovis aries [11], the Reduction is given as 36%. Besides, the Activity in data set [1] is listed as 20%; in the data set on Rodentolepis nana, 50%.

In the data set on Ovis aries [12], `S=C=Nc1ccc2oc(-c3cccnc3)nc2c1` showed a Reduction of 69%.

On to `CN(C)c1ccc(-c2nc3cc(N=C=S)ccc3o2)cn1.CN(C)c1ccc(-c2nc3ccc(N=C=S)cc3o2)cn1`, for which the Activity (in data set [1]; in the data set with Rodentolepis nana) was 0% throughout.

Regarding `S=C=Nc1cc(Cl)c2oc(-c3ccc(Cl)nc3)nc2c1`, the Activity (in data set [1]; in the data set on Rodentolepis nana) was 0% throughout.

In the case of `S=C=Nc1ccc2nc(-c3ccc(N4CCOCC4)nc3)oc2c1.S=C=Nc1ccc2oc(-c3ccc(N4CCOCC4)nc3)nc2c1`, the Activity (in [1]; with Rodentolepis nana) was 0% in each case. The compound further yielded a Reduction with Ovis aries [2] of 27%.

Consider `S=C=Nc1ccc2sc(-c3cccs3)nc2c1`, for which the Activity in data set [1] turned out to be 61%; in the data set with Rodentolepis nana, 0%. The Reduction with Ovis aries [2] is recorded as 57%.

Regarding `S=C=Nc1ccc2oc(-c3ccncc3)nc2c1`, the Activity (in [1]; in the data set with Rodentolepis nana) was 0% each time. The Reduction in the data set with Ovis aries [2] turned out to be 40%.
